From PMC7862734 (Investigative Ophthalmology & Visual Science, 2021)
Each block holds one molecule with its values, some of them ahead of it. *: point of attachment. Biotin = O=C1N[C@H]2[C@H](CS[C@H]2CCCCC(=O)*)N1

Tests used:
[1] = intravitreal, human eyes; cited from earlier work
[2] = target: cytosolic kinase domain of PDGFRβ (Homo sapiens, UniProt P09619); assay: SPR; assay type: binding; details: protein up to 200 nM, HBS-EP, 25°C
[3] = target: cytosolic kinase domain of PDGFRα (Homo sapiens, UniProt P16234); assay: SPR; assay type: binding; details: protein up to 200 nM, HBS-EP, 25°C
[4] = tested on: laser-induced CNV in C57BL/6 mice; assay: Laser-induced choroidal neovascularization; assay type: in vivo, mouse
How it was run: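 C57BL/6 mice (7 weeks). Four 532 nm laser burns per mouse (200–355 mW, 50 µm, 70 msec). Test compound given as a daily eye drop (2 or 5 µg/eye in 5 µL PBS, days 1–14 or days 7–14) or as an intravitreal injection after laser (0.5–10 µg in 2 µL PBS), against control peptide or PBS. Day-14 OCT cross-section and ILB4-stained choroidal flat-mount area, averaged per mouse.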

[5] = Biodistribution after eye drop, cryosection stained with Alexa 488-streptavidin; assay type: in vivo, mouse; details: eye drop 5 µg/eye, C57BL/6, time points 10 minutes, 30 minutes, 1 hour, 2 hours, streptavidin staining
VEGFR2 = VEGFR2 (Homo sapiens, UniProt P35968); assay: Pull-down assay from HUVEC lysate, Western blotting; assay type: binding; details: biotin-peptide on streptavidin beads
How it was run: (§1)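 HUVEC at passage 3–6 grown in EGM2 and lysed. Lysate incubated with biotinylated test or control peptide captured on streptavidin beads. After washing, bound proteins and lysate input were immunoblotted with antibodies to VEGFR2 and Centaurin A.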

[6] = target: cytosolic kinase domain of EGFR (Homo sapiens, UniProt P00533); assay: SPR; assay type: binding; details: protein up to 200 nM, HBS-EP, 25°C
Centaurin alpha (CentA) = target: T1, Centaurin alpha (CentA) (Homo sapiens, UniProt O75689); assay: Pull-down assay from HUVEC lysate, Western blotting; assay type: binding; details: biotin-peptide on streptavidin beads
T1 sequence (O75689 1-374): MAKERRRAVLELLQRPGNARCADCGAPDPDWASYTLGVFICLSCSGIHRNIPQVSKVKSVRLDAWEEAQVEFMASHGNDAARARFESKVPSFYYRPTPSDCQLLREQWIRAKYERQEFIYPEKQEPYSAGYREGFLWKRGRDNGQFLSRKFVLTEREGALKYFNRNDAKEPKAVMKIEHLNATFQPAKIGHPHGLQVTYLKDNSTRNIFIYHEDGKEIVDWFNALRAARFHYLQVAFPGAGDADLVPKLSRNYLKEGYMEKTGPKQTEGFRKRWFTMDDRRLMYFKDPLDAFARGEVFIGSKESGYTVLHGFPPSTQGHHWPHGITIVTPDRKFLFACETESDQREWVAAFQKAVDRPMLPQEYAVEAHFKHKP
How it was run: as §1

[7] = target: Kinesin-derived angiogenesis inhibitor (KAI), biotinylated (human) (UniProt Q9NQT8); assay: SPR
[8] = target: recombinant cytosolic domain (789-1356 aa) of VEGFR2 (UniProt P35968 789-1356); assay: SPR
Sequence of recombinant cytosolic domain (789-1356 aa) of VEGFR2 (P35968 789-1356): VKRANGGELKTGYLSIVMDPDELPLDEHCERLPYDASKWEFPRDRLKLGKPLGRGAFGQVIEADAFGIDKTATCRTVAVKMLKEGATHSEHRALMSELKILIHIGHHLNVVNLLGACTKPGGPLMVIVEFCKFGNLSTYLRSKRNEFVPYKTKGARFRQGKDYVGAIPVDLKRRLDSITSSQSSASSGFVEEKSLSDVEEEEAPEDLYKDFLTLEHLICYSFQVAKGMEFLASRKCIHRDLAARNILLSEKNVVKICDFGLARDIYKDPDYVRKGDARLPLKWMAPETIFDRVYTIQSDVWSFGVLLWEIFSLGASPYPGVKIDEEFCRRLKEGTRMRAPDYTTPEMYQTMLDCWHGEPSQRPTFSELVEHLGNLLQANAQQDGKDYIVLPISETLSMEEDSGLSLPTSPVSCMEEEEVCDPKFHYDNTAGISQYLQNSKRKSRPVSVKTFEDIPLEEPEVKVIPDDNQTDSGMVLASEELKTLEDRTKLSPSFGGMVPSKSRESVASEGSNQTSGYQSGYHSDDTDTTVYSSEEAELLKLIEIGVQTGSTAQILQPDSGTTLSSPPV

Sequence of cytosolic kinase domain of PDGFRβ (P09619 554-1106 limits assumed): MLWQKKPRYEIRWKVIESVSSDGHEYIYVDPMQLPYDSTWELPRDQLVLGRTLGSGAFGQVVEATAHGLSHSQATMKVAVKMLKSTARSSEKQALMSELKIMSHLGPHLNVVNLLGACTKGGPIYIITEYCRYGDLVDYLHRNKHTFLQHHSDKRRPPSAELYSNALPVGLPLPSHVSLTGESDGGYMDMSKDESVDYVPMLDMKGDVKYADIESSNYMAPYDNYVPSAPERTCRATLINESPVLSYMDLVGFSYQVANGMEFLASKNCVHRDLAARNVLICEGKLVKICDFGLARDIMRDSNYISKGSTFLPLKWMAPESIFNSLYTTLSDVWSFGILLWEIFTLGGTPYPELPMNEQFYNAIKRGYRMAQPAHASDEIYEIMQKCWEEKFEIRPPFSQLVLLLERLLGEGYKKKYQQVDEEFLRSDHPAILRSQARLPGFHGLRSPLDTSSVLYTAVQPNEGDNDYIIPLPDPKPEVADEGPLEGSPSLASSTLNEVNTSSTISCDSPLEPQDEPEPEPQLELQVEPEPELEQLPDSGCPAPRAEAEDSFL
Sequence of cytosolic kinase domain of PDGFRα (P16234 550-1089 limits assumed): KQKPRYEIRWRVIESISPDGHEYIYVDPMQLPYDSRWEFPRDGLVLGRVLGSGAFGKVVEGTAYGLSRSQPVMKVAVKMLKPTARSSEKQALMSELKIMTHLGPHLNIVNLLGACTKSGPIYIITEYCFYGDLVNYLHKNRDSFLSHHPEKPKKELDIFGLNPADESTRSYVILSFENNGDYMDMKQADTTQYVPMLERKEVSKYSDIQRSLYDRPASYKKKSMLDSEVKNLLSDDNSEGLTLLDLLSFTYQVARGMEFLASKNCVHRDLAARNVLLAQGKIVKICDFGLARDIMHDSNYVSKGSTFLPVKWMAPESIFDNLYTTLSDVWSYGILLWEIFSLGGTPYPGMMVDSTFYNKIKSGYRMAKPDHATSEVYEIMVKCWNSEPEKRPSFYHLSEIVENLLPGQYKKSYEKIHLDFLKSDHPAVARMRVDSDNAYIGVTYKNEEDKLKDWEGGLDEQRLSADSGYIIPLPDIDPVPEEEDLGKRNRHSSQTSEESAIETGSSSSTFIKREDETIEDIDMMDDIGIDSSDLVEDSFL
Sequence of VEGFR2 (P35968 20-1356): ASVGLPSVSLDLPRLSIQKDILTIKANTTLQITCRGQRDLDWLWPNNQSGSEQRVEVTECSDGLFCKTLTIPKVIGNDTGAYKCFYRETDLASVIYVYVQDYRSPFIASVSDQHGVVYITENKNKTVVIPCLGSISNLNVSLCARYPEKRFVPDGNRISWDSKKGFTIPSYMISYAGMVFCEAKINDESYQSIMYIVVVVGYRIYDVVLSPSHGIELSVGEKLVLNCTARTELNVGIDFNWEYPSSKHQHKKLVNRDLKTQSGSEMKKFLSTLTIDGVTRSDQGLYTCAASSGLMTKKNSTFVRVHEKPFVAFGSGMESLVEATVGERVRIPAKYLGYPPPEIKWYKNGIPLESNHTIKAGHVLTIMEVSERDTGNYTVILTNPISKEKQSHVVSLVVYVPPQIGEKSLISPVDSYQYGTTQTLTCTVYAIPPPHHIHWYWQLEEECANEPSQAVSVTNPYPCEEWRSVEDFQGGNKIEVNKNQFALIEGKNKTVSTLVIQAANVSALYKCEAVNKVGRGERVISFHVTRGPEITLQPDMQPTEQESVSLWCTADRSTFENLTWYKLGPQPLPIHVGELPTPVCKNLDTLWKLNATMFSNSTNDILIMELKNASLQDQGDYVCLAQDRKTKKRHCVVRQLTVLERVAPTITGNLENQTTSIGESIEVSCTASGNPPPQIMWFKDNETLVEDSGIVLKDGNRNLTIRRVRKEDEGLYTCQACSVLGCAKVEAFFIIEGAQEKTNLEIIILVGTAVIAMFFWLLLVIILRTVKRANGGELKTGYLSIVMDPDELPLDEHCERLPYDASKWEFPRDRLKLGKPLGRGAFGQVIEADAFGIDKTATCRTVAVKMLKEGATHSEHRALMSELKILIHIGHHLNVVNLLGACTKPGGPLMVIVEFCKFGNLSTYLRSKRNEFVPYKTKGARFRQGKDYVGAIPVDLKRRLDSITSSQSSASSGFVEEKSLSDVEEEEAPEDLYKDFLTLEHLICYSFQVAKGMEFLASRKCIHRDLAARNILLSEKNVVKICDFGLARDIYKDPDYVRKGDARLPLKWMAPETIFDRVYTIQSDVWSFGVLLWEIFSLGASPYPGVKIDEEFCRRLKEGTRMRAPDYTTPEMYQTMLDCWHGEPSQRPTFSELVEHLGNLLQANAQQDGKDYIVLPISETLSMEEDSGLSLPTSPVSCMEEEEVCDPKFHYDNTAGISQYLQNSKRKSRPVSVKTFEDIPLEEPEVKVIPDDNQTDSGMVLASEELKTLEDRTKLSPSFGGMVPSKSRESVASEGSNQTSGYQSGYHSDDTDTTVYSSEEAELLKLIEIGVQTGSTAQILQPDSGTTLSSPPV

Molecule: ranibizumab
Aqueous half-life [1]: 173 h

Molecule: KAI: 23 aa peptide, aa 1238-1260 of human KIF13B, minimum binding site to VEGFR2; biotinylated N-terminus, amidated C-terminus (Biotin-SRGTPVDERLFLIVRVTVQLSHP-NH2; SMILES CC[C@H](C)[C@H](NC(=O)[C@H](CC(C)C)NC(=O)[C@H](Cc1ccccc1)NC(=O)[C@H](CC(C)C)NC(=O)[C@H](CCCNC(=N)N)NC(=O)[C@H](CCC(=O)O)NC(=O)[C@H](CC(=O)O)NC(=O)[C@@H](NC(=O)[C@@H]1CCCN1C(=O)[C@@H](NC(=O)CNC(=O)[C@H](CCCNC(=N)N)NC(=O)[C@H](CO)NC(=O)CCCC[C@@H]1SC[C@@H]2NC(=O)N[C@@H]21)[C@@H](C)O)C(C)C)C(=O)N[C@H](C(=O)N[C@@H](CCCNC(=N)N)C(=O)N[C@H](C(=O)N[C@H](C(=O)N[C@H](C(=O)N[C@@H](CCC(N)=O)C(=O)N[C@@H](CC(C)C)C(=O)N[C@@H](CO)C(=O)N[C@@H](Cc1c[nH]cn1)C(=O)N1CCC[C@H]1C(N)=O)C(C)C)[C@@H](C)O)C(C)C)C(C)C)
Binding of PDGFRβ to immobilized peptide (in words) [2]: very weak binding | Binding of PDGFRα to immobilized peptide (in words) [3]: did not bind | Regression of developed CNV ([4]; eye drop 5 µg/eye daily from day 7 to day 14): effective to regress neovascularization | Area of CNV measured by OCT (cross-section) vs ctrl ([4]; eye drop 2∼5 µg/eye daily day 1 to day 14, 200 mW laser, day 14): significantly reduced | Effect on CNV vs PBS (OCT and ILB4 staining) ([4]; intravitreal injection 2 µg in 2 µL PBS after laser burn, 355 mW, C57BL/6, P = 0.045 (OCT), P = 0.034 (ILB4), one-way ANOVA): significantly inhibited | Time at which peptide was detected in the retina and choroid [5]: 30 min | Interaction with VEGFR2 in pull-down (VEGFR2): interacts | Binding of EGFR to immobilized peptide (in words) [6]: did not bind | Interaction with CentA in pull-down (Centaurin alpha (CentA)): does not bind

Molecule: bevacizumab
Aqueous half-life [1]: 236 h

More lines, now with the values ahead:

Kd [7]: > 200 nM
Molecule: recombinant cytosolic domain of PDGFRB (domain or fragment)

Kd [8]: 6.8 ± 0.6 nM
B1: Kinesin-derived angiogenesis inhibitor (KAI), biotinylated (peptide, UniProt Q9NQT8 1238-1260, looked up)
peptide: Biotin-SRGTPVDERLFLIVRVTVQLSHP-NH2
SMILES: CC[C@H](C)[C@H](NC(=O)[C@H](CC(C)C)NC(=O)[C@H](Cc1ccccc1)NC(=O)[C@H](CC(C)C)NC(=O)[C@H](CCCNC(=N)N)NC(=O)[C@H](CCC(=O)O)NC(=O)[C@H](CC(=O)O)NC(=O)[C@@H](NC(=O)[C@@H]1CCCN1C(=O)[C@@H](NC(=O)CNC(=O)[C@H](CCCNC(=N)N)NC(=O)[C@H](CO)NC(=O)CCCC[C@@H]1SC[C@@H]2NC(=O)N[C@@H]21)[C@@H](C)O)C(C)C)C(=O)N[C@H](C(=O)N[C@@H](CCCNC(=N)N)C(=O)N[C@H](C(=O)N[C@H](C(=O)N[C@H](C(=O)N[C@@H](CCC(N)=O)C(=O)N[C@@H](CC(C)C)C(=O)N[C@@H](CO)C(=O)N[C@@H](Cc1c[nH]cn1)C(=O)N1CCC[C@H]1C(N)=O)C(C)C)[C@@H](C)O)C(C)C)C(C)C
